Measured values reported in ChEMBL document CHEMBL3217651, “A furoxan-amodiaquine hybrid as a potential therapeutic for three parasitic diseases()” (Medchemcomm, 2012).
Activity calls are given as the source filed them. No cut-off for these calls is given here.

Key:
Plasmodium falciparum [1] = test: Antimalarial activity against chloroquine-sensitive Plasmodium falciparum 3D7 infected in human erythrocytes after 96 hrs by luciferase based delayed death assay; assay type: functional, organism-based; details: 3D7, 96 h
In short: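 Delayed-death format of the 3D7 erythrocyte proliferation assay: parasites incubated 96 hours with compound so that activity against progeny is detected, with luciferase as the viability reporter; IC50 taken from this read-out.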

Schistosoma mansoni [2] = test: Antischistosomiasis activity against Schistosoma mansoni at 5 nM to 50 uM by thioredoxin glutathione reductase biochemical assay; assay type: functional
In short: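 S. mansoni TGR (20 nM) preincubated 10 min at room temperature with 100 μM NADPH and compound (50 μM to 5 nM, eight levels) in 0.1 M potassium phosphate pH 7.4, 10 mM EDTA. Then 3 mM DTNB was added and A412 followed over the first 3 min. Residual activity was expressed relative to DMSO controls, in triplicate, and IC50 derived.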

Schistosoma mansoni [3] = test: Antischistosomiasis activity against Schistosoma mansoni assessed as worm mobility and survival at 50 uM after 24 hrs by stereomicroscopic analysis; assay type: functional, organism-based
In short: (§1)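 Adult worms perfused with RPMI 1640 from female Swiss-Webster mice 7 weeks after cercarial infection. They were washed and held at 15–20 per well in cRPMI (25 mM HEPES, penicillin/streptomycin, 10% FBS) overnight at 37 °C, 5% CO2. Compound from 10 mM DMSO stock was tested at 50, 10, 5 and 1 μM against DMSO-only wells. Media plus compound were renewed every 48 h; motility and survival scored by stereomicroscope, 10 s per worm.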

Schistosoma mansoni [4] = test: Antischistosomiasis activity against Schistosoma mansoni assessed as worm mobility and survival at 10 uM by stereomicroscopic analysis; assay type: functional, organism-based; in short: as §1
Ancylostoma ceylanicum [5] = test: Nematicidal activity against Ancylostoma ceylanicum assessed as live/dead worms at 100 uM up to 120 hrs by adult worm killing assay; assay type: functional, organism-based
In short: (§2)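 Adult A. ceylanicum taken from small intestine of infected Syrian hamsters, cultured in RPMI 1640 with 50% FCS, penicillin/streptomycin, Fungizone. Ten worms per well, 2 wells per treatment, with 100 μM compound; DMSO and 100 μM albendazole controls. Wells scored by light microscopy every 24 h for percent live/dead, death meaning complete loss of motility, across 120 h.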

Ancylostoma ceylanicum [6] = test: Nematicidal activity against Ancylostoma ceylanicum assessed as live/dead worms at 100 uM after 72 hrs by adult worm killing assay; assay type: functional, organism-based; in short: as §2
Plasmodium falciparum [7] = test: Antimalarial activity against chloroquine-sensitive Plasmodium falciparum 3D7 infected in human erythrocytes after 72 hrs by SYBR Green I staining; details: 3D7, 72 h
Plasmodium falciparum [8] = test: Ratio of IC50 for chloroquine-sensitive Plasmodium falciparum 3D7 by luciferase based delayed death assay to IC50 for chloroquine-sensitive Plasmodium falciparum 3D7 by SYBR Green I staining; assay type: functional
In short: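 P. falciparum 3D7 in human erythrocytes (0.3% parasitemia, 2.5% hematocrit final), seven fivefold dilutions from 5.7 or 29 μM. Standard format: 72 h at 37 °C, 5% CO2, then saponin/Triton lysis with SYBR Green I overnight in the dark, fluorescence 485/535 nm. Delayed-death format: 96 h, luciferase viability read-out. The line is the ratio of the delayed-death IC50 to the SYBR IC50.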

Row | SMILES | IC50 (Plasmodium falciparum [1]) | Activity (Schistosoma mansoni [2]) | Activity (Schistosoma mansoni [3]) | Activity (Schistosoma mansoni [4]) | Activity (Ancylostoma ceylanicum [5]) | Activity (Ancylostoma ceylanicum [6]) | IC50 (Plasmodium falciparum [7]) | Ratio IC50 (Plasmodium falciparum [8])
1 | CC(C)(C)NCc1cc(Nc2ccnc3cc(Cl)ccc23)cc(-c2no[n+]([O-])c2C#N)c1 | 630 nM | Active | Active | inactive | Active | Active | 40 nM | –
2 | N#Cc1c(-c2ccccc2)no[n+]1[O-] [FUROXAN] | – | Active | – | Active | – | – | – | –
3 | CC(C)(C)NCc1cc(Br)cc(Nc2ccnc3cc(Cl)ccc23)c1 | 65 nM | – | – | – | – | – | 7 nM | –
4 | CC(C)(C)N(Cc1cc(Nc2ccnc3cc(Cl)ccc23)cc(-c2no[n+]([O-])c2C#N)c1)N=O | > 15000 nM | – | – | – | – | – | 113 nM | –
5 | CCN(CC)Cc1cc(Nc2ccnc3cc(Cl)ccc23)ccc1O | > 10000 nM | – | – | – | – | – | 15 nM | –
6 | CC(C)(C)N(Cc1cc(Nc2ccnc3cc(Cl)ccc23)cc(-c2no[n+]([O-])c2/C=N/O)c1)N=O | 1070 nM | – | – | – | – | – | 24 nM | 50
7 | C[C@@H]1CC[C@H]2[C@@H](C)C(=O)O[C@@H]3O[C@@]4(C)CC[C@@H]1[C@]32OO4 [ARTEMISININ] | 12 nM | – | – | – | – | – | 11 nM | –
